The source of these data is ChEMBL document CHEMBL1949501, “Novel acid-type cyclooxygenase-2 inhibitors: Design, synthesis, and structure-activity relationship for anti-inflammatory drug” (Eur J Med Chem, 2012).

For assay [1], the target named is T1, Prostaglandin G/H synthase 2 (Homo sapiens, UniProt P35354).
T1 sequence (P35354 whole entry): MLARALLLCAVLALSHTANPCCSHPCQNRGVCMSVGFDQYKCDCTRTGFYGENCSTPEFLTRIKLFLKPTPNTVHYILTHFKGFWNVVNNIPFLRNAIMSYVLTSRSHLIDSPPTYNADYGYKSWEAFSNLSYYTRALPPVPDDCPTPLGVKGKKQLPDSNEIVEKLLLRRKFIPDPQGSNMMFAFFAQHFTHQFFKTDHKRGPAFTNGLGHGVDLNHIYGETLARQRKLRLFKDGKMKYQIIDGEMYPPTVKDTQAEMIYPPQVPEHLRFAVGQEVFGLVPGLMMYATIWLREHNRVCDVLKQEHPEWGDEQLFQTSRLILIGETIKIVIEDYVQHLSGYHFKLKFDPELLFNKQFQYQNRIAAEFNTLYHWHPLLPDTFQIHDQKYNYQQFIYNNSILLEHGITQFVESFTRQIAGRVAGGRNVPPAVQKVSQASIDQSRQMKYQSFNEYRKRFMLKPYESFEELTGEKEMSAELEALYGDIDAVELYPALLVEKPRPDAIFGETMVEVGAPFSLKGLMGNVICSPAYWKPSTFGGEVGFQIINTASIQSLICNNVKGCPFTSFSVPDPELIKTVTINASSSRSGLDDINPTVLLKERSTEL
The assay can be described thus: Inhibition of COX-2-mediated PGE2 production in LPS-induced human whole blood after 24 hrs by RIA. The method, boiled down: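 Heparinized whole blood from healthy adult volunteers mixed with compound in DMSO (0.1–100 µM final; DMSO under 0.1%) and E. coli 0111:B4 LPS (30 µg/mL final), incubated 24 h at 37 °C to induce COX-2; PGE2 synthesis measured; IC50.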

Assay [2] addresses T1, Prostaglandin G/H synthase 2. The assay can be described thus: Inhibition of COX-2-mediated 6-keto-PGF1alpha production in IL-1beta-induced HUVEC preincubated for 20 mins prior A23187 stimulation measured after 15 mins by RIA.
Assay [3] has as its target T2, Prostaglandin G/H synthase 1 (Homo sapiens, UniProt P23219). Put plainly: Inhibition of COX-1-mediated TXB2 production in human platelets preincubated for 20 mins prior A23187 stimulation measured after 15 mins by RIA.
For assay [4], the target named is T2, Prostaglandin G/H synthase 1. Put plainly: Inhibition of COX-1-mediated TXB2 production in human whole blood after 30 mins post A23187 stimulation by RIA.
Assay [5] has as its target COX-1/COX-2 (Homo sapiens) (UniProt P35354+P23219). The assay can be described thus: Selectivity ratio of IC50 for COX-1-mediated TXB2 production in human platelets to IC50 for COX-2-mediated 6-keto-PGF1alpha production in IL-1beta-induced HUVEC.
Another assay deals with Rattus norvegicus. The assay can be described thus: Antiinflammatory activity in SPF/VAF Sprague-Dawley rat assessed as inhibition of carrageenan-induced paw oedema at 10 mg/kg, po administered 1 hr prior carrageenan challenge measured after 3 hrs by plethysmometry. Format: functional. In short, it runs like this: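 Male SPF/VAF Sprague-Dawley rats (Crj:CD(SD), 5 weeks, 110–130 g), fasted overnight, given carrageenan intraplantarly in the hind paw. Test compound or vehicle (5% (v/v) Tween 80 in distilled water) dosed orally at 1 mL/100 g body weight 1 h before carrageenan. Foot volume read by water-displacement plethysmometer before and 3 h after injection; percent inhibition relative to vehicle group taken as 0%.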
On the technique in general: Carrageenan injected into the paw causes an acute inflammation.

Sequence of COX-1/COX-2 (Homo sapiens) (P23219 whole entry, looked up, one chain of several): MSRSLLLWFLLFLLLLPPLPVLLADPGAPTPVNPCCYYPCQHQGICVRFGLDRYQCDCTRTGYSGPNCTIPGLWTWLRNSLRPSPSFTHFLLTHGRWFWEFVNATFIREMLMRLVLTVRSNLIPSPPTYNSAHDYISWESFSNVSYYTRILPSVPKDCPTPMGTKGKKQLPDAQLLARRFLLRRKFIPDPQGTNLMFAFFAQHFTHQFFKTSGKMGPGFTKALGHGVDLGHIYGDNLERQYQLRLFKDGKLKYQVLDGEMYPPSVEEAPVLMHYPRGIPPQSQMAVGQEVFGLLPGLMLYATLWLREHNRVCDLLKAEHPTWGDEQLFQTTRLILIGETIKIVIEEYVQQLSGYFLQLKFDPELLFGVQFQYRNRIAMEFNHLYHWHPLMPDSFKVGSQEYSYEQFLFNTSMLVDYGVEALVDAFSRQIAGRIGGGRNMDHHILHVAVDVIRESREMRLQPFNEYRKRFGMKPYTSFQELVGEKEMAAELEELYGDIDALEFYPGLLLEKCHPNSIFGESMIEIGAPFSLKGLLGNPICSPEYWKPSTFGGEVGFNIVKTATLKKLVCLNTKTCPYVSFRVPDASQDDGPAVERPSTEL
T2 sequence (P23219 whole entry): as the sequence (P23219 whole entry, looked up, one chain of several) above

Turning to `CCc1ccc2[nH]c(C(=O)c3cc(C)ccn3)c(CC(=O)O)c2c1`, the IC50 (commonly the concentration at which inhibition is half-maximal) in assay [1] is 1600 nM; in assay [2], 15.7 nM; in assay [3] it was 882 nM; in assay [4] it was 47000 nM.

As for `Cc1ccnc(C(=O)c2[nH]c3cc(Cl)c(F)cc3c2CC(=O)O)c1`, the IC50 in assay [1] came to 100 nM; in assay [2], 6.77 nM; in assay [3] it was 65.9 nM; in assay [4], 7700 nM. For the same molecule, in assay [5], the Ratio IC50 was 9.73.

For the molecule `CCc1ccnc(C(=O)c2[nH]c3ccc(OC(F)(F)F)cc3c2CC(=O)O)c1`, the IC50 in assay [1] is 5700 nM; in assay [2] it was 421 nM; in assay [3], greater than 10000 nM; in assay [4], greater than 100000 nM.

As to `CCOc1cnc(C(=O)c2[nH]c3cc(Cl)ccc3c2CC(=O)O)cc1CC`, the figures for the IC50 in assay [2] and in assay [3] were 598 nM and greater than 10000 nM, respectively.

As to `COc1ccc2[nH]c(C(=O)c3cc(C)ccn3)c(CC(=O)O)c2c1`, the IC50 in assay [1] is 2200 nM; in assay [2] it was 128 nM; in assay [3] it was 3050 nM; in assay [4], greater than 100000 nM. Further, the Ratio IC50 in assay [5] was determined as 23.8.

For `CCc1ccc2c(CC(=O)O)c(C(=O)c3cc(C)ccn3)[nH]c2c1`, the IC50 in assay [2] was 414 nM; in assay [3] it was greater than 10000 nM.

For the molecule `Cc1ccnc(C(=O)c2[nH]c3cc(F)ccc3c2CC(=O)O)c1`, the IC50 in assay [1] is 155 nM; in assay [2], 9.81 nM; in assay [3] it was 849 nM; in assay [4] it was 33500 nM. In addition, the inhibition in vivo (commonly the share of the control response that was lost under treatment) at 10 mg/kg in the assay on Rattus norvegicus came to 70%. In addition, the Ratio IC50 in assay [5] worked out at 86.5.

With `Cc1ccnc(C(=O)c2[nH]c3ccc(F)cc3c2CC(=O)O)c1`, the IC50 in assay [1] worked out at 150 nM; in assay [2], 5.68 nM; in assay [3], 150 nM; in assay [4], 21400 nM. The Ratio IC50 in assay [5] worked out at 26.4.

Turning to `O=C(O)Cc1c(C(=O)c2cc3c(cn2)CCCC3)[nH]c2cc(Cl)ccc12`, the figures for the IC50 in assay [2] and in assay [3] were 19.2 nM and greater than 10000 nM, respectively. The Ratio IC50 in assay [5] was greater than 521.

For `CCc1cc(C(=O)c2[nH]c3cc(Cl)ccc3c2CC(=O)O)ncc1Cl`, the IC50 in assay [2] was 30.7 nM; in assay [3], greater than 10000 nM. Moreover, in assay [5], the Ratio IC50 was greater than 326.

Take `Cc1ccnc(C(=O)c2[nH]c3ccc(OC(F)(F)F)cc3c2CC(=O)O)c1`: the IC50 is 1900 nM in assay [1], 39.6 nM in assay [2], 1000 nM in assay [3] and greater than 100000 nM in assay [4].

In the case of `COc1ccc2c(CC(=O)O)c(C(=O)c3cc(C)ccn3)[nH]c2c1`, the IC50 in assay [1] is 1900 nM; in assay [2], 128 nM; in assay [3] it was greater than 10000 nM; in assay [4], greater than 100000 nM. Further, the Ratio IC50 in assay [5] was greater than 78.1.

Take `Cc1ccnc(C(=O)c2[nH]c3ccc(C(C)(C)C)cc3c2CC(=O)O)c1`: the figures for the IC50 in assay [2] and in assay [3] were 41.5 nM and 1510 nM, respectively.
